Here are results for nine molecules from ChEMBL document CHEMBL1124194, “Enantioselectivity of muscarinic antagonists. Isomeric 2-cyclohexyl-2-phenyl-5-[(dimethylamino)methyl]-1,3-oxathiolane methiodides” (J Med Chem, 1988).

Holding throughout (assay type): ADME, organism-based
The species entered for test [1] is Cavia porcellus. Nature of the test: Tested for antimuscarinic potency on guinea pig heart force. To be noted: for Kb: Cavia porcellus, Heart, read-out: pA2 (converted). An outline of the steps:
(§1)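 Guinea pig heart (force and rate) antagonism of carbachol as agonist; pA2 from Schild plot with slope constrained to 1; six to eight replications. Where an antagonist lowered the carbachol maximum at 1×10^-5 M, −log Kb was instead calculated from log(Dr − 1) = log[ant.] − log Kb at a single antagonist concentration of 3×10^-6 M.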

The species entered for test [2] is Cavia porcellus. Nature of the test: Tested for antimuscarinic potency on guinea pig heart rate. To be noted: for Kb: Cavia porcellus, Heart, read-out: pA2 (converted). An outline of the steps: as §1
Test [3] is filed under the species Cavia porcellus. Nature of the test: Tested for antimuscarinic potency on guinea pig ileum. To be noted: for Kb: Cavia porcellus, Ileum, read-out: pA2 (converted).
The species entered for the next test is Rattus norvegicus. Nature of the test: Tested for antimuscarinic potency on rat bladder. To be noted: for Kb: Rattus norvegicus, read-out: pA2 (converted).

For `CN(C)C[C@@H]1CS[C@@](c2ccccc2)(C2CCCCC2)O1` (racemic), the Kb in the test listed under Cavia porcellus [1] was 0.263 µM; in the test filed under Cavia porcellus [2] it was 0.162 µM; in the test listed under Cavia porcellus [3], 0.0372 µM; in the test filed under Rattus norvegicus, 0.123 µM.
As to `CN(C)C[C@@H]1CS[C@](c2ccccc2)(C2CCCCC2)O1` (racemic), the Kb in the test listed under Cavia porcellus [1] was 0.0331 µM; in the test filed under Cavia porcellus [2], 0.0372 µM; in the test listed under Cavia porcellus [3] it was 0.012 µM; in the test listed under Rattus norvegicus it was 0.0447 µM.
By pA2 is commonly meant a measure of antagonist potency on a negative log scale. Take `C[N+](C)(C)C[C@@H]1CS[C@](c2ccccc2)(C2CCCCC2)O1.[I-]` (racemic): the figures for the Kb in the test filed under Cavia porcellus [1] and in the test filed under Cavia porcellus [2] were 0.00776 µM and 0.00724 µM, respectively. The pA2 in the test filed under Cavia porcellus [3] is on record as 8.26; in the test filed under Rattus norvegicus, 8.05.
Take `C[N+](C)(C)C[C@@H]1CS[C@@](c2ccccc2)(C2CCCCC2)O1.[I-]` (racemic): the pA2 in the test filed under Cavia porcellus [1] was 8.13; in the test filed under Cavia porcellus [2], 7.91; in the test listed under Cavia porcellus [3], 8.38; in the test filed under Rattus norvegicus, 8.22.
With `C[N+](C)(C)C[C@@H]1CS[C@@](c2ccccc2)(C2CCCCC2)O1.[I-]` (stereo in doubt; (+)4), the pA2 was 8.47 in the test filed under Cavia porcellus [1], 8.35 in the test filed under Cavia porcellus [2], 8.79 in the test filed under Cavia porcellus [3] and 8.58 in the test filed under Rattus norvegicus.
The matching figures for `C[N+](C)(C)C[C@@H]1CS[C@](c2ccccc2)(C2CCCCC2)O1.[I-]` (stereo in doubt; (+)-2): 8.1, 8.05, 8.57 and 8.29.
For the molecule `C[N+](C)(C)C[C@@H]1CS[C@](c2ccccc2)(C2CCCCC2)O1.[I-]` (stereo in doubt; (-)2), the pA2 worked out at 8.07 in the test listed under Cavia porcellus [1], 8.06 in the test listed under Cavia porcellus [2], 7.86 in the test filed under Cavia porcellus [3] and 7.61 in the test listed under Rattus norvegicus.
Take `C[N+](C)(C)C[C@@H]1CS[C@@](c2ccccc2)(C2CCCCC2)O1.[I-]` (stereo in doubt; (-)4): the pA2 is given as 8.16 in the test filed under Cavia porcellus [1], 7.99 in the test filed under Cavia porcellus [2], 7.86 in the test listed under Cavia porcellus [3] and 7.45 in the test listed under Rattus norvegicus.
Consider `CN1[C@@H]2CC[C@H]1C[C@@H](OC(=O)C(CO)c1ccccc1)C2` (stereo partly drawn) [ATROPINE], for which, in the test listed under Rattus norvegicus, the Kb was 0.00129 µM.
